Experimental data: ChEMBL document CHEMBL5120856, “New salicylic acid derivatives, double inhibitors of glycolate oxidase and lactate dehydrogenase, as effective agents decreasing oxalate production” (Eur J Med Chem, 2022)
Calls of active or inactive are those of the source. No cut-off for these calls is given here.

Experiments:
2-Hydroxyacid oxidase 1 [1] = molecular target: T1, 2-Hydroxyacid oxidase 1 (Mus musculus, UniProt Q9WU19); assay: Inhibition of N-terminal His-tagged mouse recombinant glycolate oxidase expressed in Escherichia coli BL21 (DE3) cells using glycolate as substrate preincubated for 10 mins followed by substrate addition and measured after 10 mins by Amplex red and horseradish peroxidase based fluorescence assay
T1 sequence (Q9WU19 whole entry): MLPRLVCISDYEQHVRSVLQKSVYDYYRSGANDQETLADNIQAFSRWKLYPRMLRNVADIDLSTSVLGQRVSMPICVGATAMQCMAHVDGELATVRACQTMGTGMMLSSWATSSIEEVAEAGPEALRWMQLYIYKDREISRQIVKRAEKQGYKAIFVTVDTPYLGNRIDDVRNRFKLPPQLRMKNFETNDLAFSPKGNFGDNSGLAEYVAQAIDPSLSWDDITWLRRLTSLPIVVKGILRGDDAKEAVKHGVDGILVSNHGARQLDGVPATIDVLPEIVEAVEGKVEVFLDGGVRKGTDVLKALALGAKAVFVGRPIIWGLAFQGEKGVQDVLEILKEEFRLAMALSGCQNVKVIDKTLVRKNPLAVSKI

[2] = molecular target: T2, L-lactate dehydrogenase B chain (Homo sapiens, UniProt P07195); assay: Inhibition of human recombinant LDHB using pyruvate as substrate preincubated for 10 mins followed by substrate addition and measured every 60 sec for 10 mins in the presence of NADH by fluorescence assay
T2 sequence (P07195 whole entry): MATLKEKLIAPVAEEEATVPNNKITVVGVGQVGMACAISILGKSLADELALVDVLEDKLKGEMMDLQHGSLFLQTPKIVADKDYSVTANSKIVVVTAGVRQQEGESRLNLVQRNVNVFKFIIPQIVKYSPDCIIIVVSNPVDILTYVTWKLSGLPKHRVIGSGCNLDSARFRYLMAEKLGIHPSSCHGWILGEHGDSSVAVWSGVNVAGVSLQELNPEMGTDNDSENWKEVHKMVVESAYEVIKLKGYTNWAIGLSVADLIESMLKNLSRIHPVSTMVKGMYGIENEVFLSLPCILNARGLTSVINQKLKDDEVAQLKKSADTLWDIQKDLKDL

2-Hydroxyacid oxidase 1 [3] = molecular target: T1, 2-Hydroxyacid oxidase 1; assay: Non-competitive mixed inhibition of N-terminal His-tagged mouse recombinant glycolate oxidase expressed in Escherichia coli BL21 (DE3) cells assessed as inhibition constant using varying concentration of glycolate as substrate measured every 60 sec for 15 mins by Amplex red and horseradish peroxidase based fluorescence assay
[4] = molecular target: T2, L-lactate dehydrogenase B chain; assay: Non-competitive inhibition of human recombinant LDHB assessed as inhibition constant using varying concentration of pyruvate as substrate preincubated for 10 mins followed by substrate addition and measured every 60 sec for 10 mins in the presence of NADH by fluorescence assay
[5] = molecular target: T2, L-lactate dehydrogenase B chain; assay: Mixed inhibition of human recombinant LDHB assessed as inhibition constant using varying concentration of pyruvate as substrate preincubated for 10 mins followed by substrate addition and measured every 60 sec for 10 mins in the presence of NADH by fluorescence assay
[6] = molecular target: T3, 2-Hydroxyacid oxidase 1 (Mus musculus) (UniProt Q9WU19); assay: Non-competitive mixed inhibition of N-terminal His-tagged mouse recombinant glycolate oxidase expressed in Escherichia coli BL21 (DE3) cells assessed as decrease in Vmax with increase in apparent Km using glycolate as substrate upto 60 microM
T3 sequence (whole entry): T1 sequence (Q9WU19 whole entry)

Hepatocyte [7] = assay: Cytotoxicity against hyperoxaluric-primary hepatocyte isolated from Hoga1-knockdown PH3 C57BL/6 mouse assessed as cell death at 10 uM by MTS assay; format: toxicity, cell-based; details: hepatocytes, Hoga1-knockdown PH3, 10 µM
Outline: (§1)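 Primary hepatocytes from Agxt1-/- (PH1, 5 mM glycolate), Grhpr-/- (PH2, 10 mM glycolate) or Hoga1-/- (PH3, 10 mM hydroxyproline) mice, incubated with inhibitor at 10 μM; viability followed through the oxalate assay by MTS tetrazolium method.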

Hepatocyte [8] = assay: Cytotoxicity against hyperoxaluric-primary hepatocyte isolated from Grhpr-knockdown PH2 C57BL/6 mouse assessed as cell death at 10 uM by MTS assay; format: toxicity, cell-based; details: hepatocytes, Grhpr-knockdown PH2 (primary hyperoxaluria type 2); outline: as §1
Hepatocyte [9] = assay: Cytotoxicity against hyperoxaluric-primary hepatocyte isolated from Agxt1-knockdown PH1 C57BL/6 mouse assessed as cell death at 10 uM by MTS assay; format: toxicity, cell-based; details: hepatocytes, Agxt1-knockdown PH1, 10 µM; outline: as §1
Hepatocyte [10] = assay: Inhibition of GO/LDHA in hyperoxaluric-primary hepatocyte isolated from Agxt1 knockdown PH1 C57BL/6 mouse assessed as reduction in extracellular oxalate concentration at 10 uM measured at 48 hrs in the presence of glycolate relative to control; format: cell-based; set-up: scale not given: the % may be the effect or the level left
Outline: (§2)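 Agxt1-/- mouse primary hepatocytes cultured with 5 mM glycolate, inhibitor at 10 μM; extracellular oxalate measured by colorimetric kit 24 and 48 h after inhibitor addition; relative oxalate = oxalate with inhibitor over oxalate without inhibitor; negative values mean below detection limit; mean of three/four replicates ± SD.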

Hepatocyte [11] = assay: Inhibition of GO/LDHA in hyperoxaluric-primary hepatocyte isolated from Agxt1 knockdown PH1 C57BL/6 mouse assessed as reduction in relative oxalate output at 10 uM measured at 24 hrs in the presence of glycolate relative to control; format: cell-based; set-up: scale not given: the % may be the effect or the level left; outline: as §2
Hepatocyte [12] = assay: Inhibition of GO/LDHA in hyperoxaluric-primary hepatocyte isolated from Grhpr-knockdown PH2 C57BL/6 mouse assessed as reduction in relative oxalate output at 10 uM measured at 24 hrs in the presence of glycolate relative to control; format: cell-based; set-up: scale not given: the % may be the effect or the level left
Outline: (§3)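 Grhpr-/- mouse primary hepatocytes cultured with 10 mM glycolate, inhibitor at 10 μM; extracellular oxalate determined colorimetrically at 24 and 48 h post-treatment, expressed relative to untreated medium (RO); negative RO means below detection limit; three/four replicates, mean ± SD.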

Hepatocyte [13] = assay: Inhibition of GO/LDHA in hyperoxaluric-primary hepatocyte isolated from Hoga1-knockdown PH3 C57BL/6 mouse assessed as reduction in relative oxalate output at 10 uM measured at 24 hrs in the presence of hydroxyproline relative to control; format: cell-based; set-up: scale not given: the % may be the effect or the level left
Outline: (§4)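 Hoga1-/- mouse primary hepatocytes challenged with 10 mM hydroxyproline, inhibitor 10 μM; extracellular oxalate measured by colorimetric kit 24 and 48 h after dosing, given as ratio to oxalate without inhibitor; negative values are below detection limit; mean of three/four replicates ± SD.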

Hepatocyte [14] = assay: Inhibition of GO/LDHA in hyperoxaluric-primary hepatocyte isolated from Grhpr-knockdown PH2 C57BL/6 mouse assessed as reduction in relative oxalate output at 10 uM measured at 48 hrs in the presence of glycolate relative to control; format: cell-based; set-up: scale not given: the % may be the effect or the level left; outline: as §3
Hepatocyte [15] = assay: Inhibition of GO/LDHA in hyperoxaluric-primary hepatocyte isolated from Hoga1-knockdown PH3 C57BL/6 mouse assessed as reduction in relative oxalate output at 10 uM measured at 48 hrs in the presence of hydroxyproline relative to control; format: cell-based; set-up: scale not given: the % may be the effect or the level left; outline: as §4
[16] = Inhibition of GO/LDHA in hyperoxaluric-primary hepatocyte isolated from Agxt1 knockdown PH1 C57BL/6 mouse measured at 24 hrs in the presence of 5 mM glycolate; format: cell-based
Outline: (§5)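 Agxt1-/- hepatocytes with 5 mM glycolate; eight inhibitor concentrations per replicate; extracellular oxalate measured colorimetrically at 24 or 48 h; EC50 as mean of three/four replicates ± SD.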

[17] = Inhibition of GO/LDHA in hyperoxaluric-primary hepatocyte isolated from Grhpr-knockdown PH2 C57BL/6 mouse measured at 24 hrs in the presence of 10 mM glycolate; format: cell-based
Outline: (§6)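 Grhpr-/- hepatocytes with 10 mM glycolate; eight inhibitor concentrations per replicate; colorimetric extracellular oxalate at 24 or 48 h; EC50 as mean of three/four replicates ± SD.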

[18] = Inhibition of GO/LDHA in hyperoxaluric-primary hepatocyte isolated from Hoga1-knockdown PH3 C57BL/6 mouse measured at 24 hrs in the presence of hydroxyproline; format: cell-based
Outline: (§7)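 Hoga1-/- hepatocytes with 10 mM hydroxyproline; eight inhibitor concentrations per replicate; colorimetric extracellular oxalate at 24 or 48 h; EC50 as mean of three/four replicates ± SD.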

[19] = Inhibition of GO/LDHA in hyperoxaluric-primary hepatocyte isolated from Agxt1 knockdown PH1 C57BL/6 mouse measured at 48 hrs in the presence of 5 mM glycolate; format: cell-based; outline: as §5
[20] = Inhibition of GO/LDHA in hyperoxaluric-primary hepatocyte isolated from Grhpr-knockdown PH2 C57BL/6 mouse measured at 48 hrs in the presence of 10 mM glycolate; format: cell-based; outline: as §6
[21] = Inhibition of GO/LDHA in hyperoxaluric-primary hepatocyte isolated from Hoga1-knockdown PH3 C57BL/6 mouse measured at 48 hrs in the presence of hydroxyproline; format: cell-based; outline: as §7
HEK293 = assay: Cytotoxicity against HEK293 cells assessed as reduction in cell viability upto 50 uM measured after 48 hrs by MTT assay; format: toxicity, cell-based; details: human, hek293, 48 h
[22] = In vivo inhibition of GO/LDHA in Agxt1 knockdown PH1 C57BL/6 mouse assessed as decrease in urine oxalate level at 20 mg/kg, po administered for 5 days relative to control; format: functional; set-up: scale not given: the % may be the effect or the level left; details: time 5 day
Outline: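 Agxt1-/- (PH1) mice, ten males, dosed orally at 20 mg/kg body weight once daily for 5 days. 24-h urine was collected, and oxalate was normalised to creatinine. Urine glycolate was also measured. Values are expressed as % of each animal's own basal pre-treatment excretion, which serves as the control, and are reported as mean ± SE.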

Mus musculus = assay: In vivo inhibition of GO/LDHA in Agxt1 knockdown PH1 C57BL/6 mouse assessed as increase in urine glycolate level at 20 mg/kg, po administered for 5 days relative to control; format: functional, organism-based; details: time 5.0 day
Outline: (§8)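 Ten male Agxt1-/- mice dosed orally at 20 mg/kg daily for 5 days; 24-h urine oxalate (creatinine-normalized) and glycolate compared with pre-treatment baseline; clinical signs of toxicity monitored; mean ± SE.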

[23] = Toxicity in Agxt1 knockdown PH1 C57BL/6 mouse assessed as tolerance at 20 mg/kg, po administered for 5 days; format: organism-based; details: in vivo, pH 1, 20 mg/kg, 120 h, time 5 day; outline: as §8
[24] = Toxicity in Agxt1 knockdown PH1 C57BL/6 mouse assessed as clinical signs of toxicity at 20 mg/kg, po administered for 5 days; format: organism-based; details: in vivo, pH 1, 20 mg/kg, 120 h, time 5 day; outline: as §8

C#CCNCc1ccc(-c2ccc(O)c(C(=O)O)c2)o1.N
IC50 (2-Hydroxyacid oxidase 1 [1]): 8.1 µM | IC50 [2]: 11.8 µM | Ki (2-Hydroxyacid oxidase 1 [3]): 10.5 µM | Ki [4]: 5.1 µM | Ki [5]: 2 µM | inhibition [6]: Active | Activity (Hepatocyte [7]): Non-Toxic | Activity (Hepatocyte [8]): Non-Toxic | Activity (Hepatocyte [9]): Non-Toxic | Activity (Hepatocyte [10]): 70% | Activity (Hepatocyte [11]): 90% | Activity (Hepatocyte [12]): 90% | Activity (Hepatocyte [13]): 90% | Activity (Hepatocyte [14]): 70% | Activity (Hepatocyte [15]): 70% | EC50 [16]: 4 µM | EC50 [17]: 1.2 µM | EC50 [18]: 1.7 µM | EC50 [19]: 3.8 µM | EC50 [20]: 2.7 µM | EC50 [21]: 1.9 µM | Activity (HEK293): Non-Toxic | Activity [22]: 50% | Activity (Mus musculus): Active | Activity [23]: Non-Toxic | Activity [24]: Non-Toxic
